Experimental data from ChEMBL document CHEMBL1649480, “Farnesol-induced apoptosis in Candida albicans” (2009).
Activity calls are given as the source filed them. No cut-off for these calls is given here.

Key:
[1] = test system: Candida albicans; assay: Upregulation of POR1 expression in Candida albicans SC5314 at 200 uM after 24 hrs by MALDI-TOF MS; format: functional, organism-based
Summary of the method: (§1)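 SC5314 grown overnight at 30°C, 120 rpm, in yeast nitrogen base (pH 7.0) with 50 mM glucose. Cells were washed in PBS and adjusted to OD600 0.1, then treated 24 h with farnesol from a methanol dilution; controls received methanol. Proteomes of treated and untreated cells were compared by 2-D SDS-PAGE and MALDI-TOF MS, with ProFound searches of the NCBI nonredundant database. Spots changed at least 1.5-fold in three independent experiments were counted.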

[2] = test system: Candida albicans; assay: Increase in MCA1 expression in Candida albicans SC5314 at 2.5 mM after 4 hrs by quantitative PCR analysis
[3] = test system: Candida albicans; assay: Induction of apoptosis in Candida albicans SC5314 assessed as cell death level at 200 uM after 3 hrs by Fluorescence analysis; format: functional
Summary of the method: (§2)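 Washed, OD600 0.1 SC5314 cells (overnight culture at 30°C in YNB pH 7.0 with 50 mM glucose) exposed 3 h to farnesol, with methanol vehicle and H2O2 controls. Stained 30 min in the dark with a mix of dichlorodihydrofluorescein diacetate, propidium iodide and calcofluor white, then PBS-washed. Confocal imaging; red propidium iodide-stained cells scored as a percentage of all cells.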

[4] = test system: Candida albicans; assay: Upregulation of Putative Rho protein GDP dissociation factor expression in Candida albicans SC5314 at 200 uM after 24 hrs by MALDI-TOF MS; format: functional, organism-based; summary of the method: as §1
[5] = test system: Candida albicans; assay: Downregulation of Heat shock protein 60 expression in Candida albicans SC5314 at 200 uM after 24 hrs by MALDI-TOF MS; format: functional, organism-based
Summary of the method: (§3)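 Overnight YNB-glucose SC5314 culture, PBS-washed, adjusted to OD600 0.1 and treated 24 h with 40 or 200 μM farnesol (methanol in controls). Proteomes were compared with untreated cells by 2D SDS-PAGE and MALDI-TOF MS, searched against NCBI nonredundant database. Spots were counted as changed at ≥1.5-fold in three independent experiments.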

[6] = test system: Candida albicans; assay: Upregulation of Aryl-alcohol dehydrogenase expression in Candida albicans SC5314 at 40 uM after 24 hrs by MALDI-TOF MS; format: functional, organism-based; summary of the method: as §3
[7] = test system: Candida albicans; assay: Upregulation of Phosphoglycerate mutase expression in Candida albicans SC5314 at 200 uM after 24 hrs by MALDI-TOF MS; format: functional, organism-based; summary of the method: as §1
[8] = test system: Candida albicans; assay: Upregulation of Glutathione reductase expression in Candida albicans SC5314 at 200 uM after 24 hrs by MALDI-TOF MS; format: functional, organism-based; summary of the method: as §3
[9] = test system: Candida albicans; assay: Induction of apoptosis in Candida albicans SC5314 at 200 uM after 24 hrs by TUNEL assay; format: functional
Summary of the method: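 After 24 h in farnesol (40, 100, 200 μM), cells were PBS-washed, fixed in 4% paraformaldehyde (pH 7.4) 1 h at 20°C, and permeabilized 2 min on ice. They were labeled with 9:1 label:enzyme TUNEL mix 1 h at 37°C in the dark and examined by fluorescence microscopy at 515–565 nm. Flow cytometry counted % positive of 30,000 gated cells, gates set by no-enzyme and DNase-treated controls.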

[10] = test system: Candida albicans; assay: Induction of apoptosis in Candida albicans SC5314 assessed as cell death level at 100 uM after 3 hrs by Fluorescence analysis; format: functional; summary of the method: as §2
[11] = test system: Candida albicans; assay: Upregulation of Acetyl-CoA hydrolase/transferase expression in Candida albicans SC5314 at 200 uM after 24 hrs by MALDI-TOF MS; format: functional, organism-based; summary of the method: as §3

CC(C)=CCC/C(C)=C/CC/C(C)=C/CO [FARNESOL]
Activity [1]: Active
Activity [2]: Active
Activity [3]: 35%
Activity [4]: Active
Activity [5]: Active
Activity [6]: Active
Activity [7]: Active
Activity [8]: Active
Activity [9]: 14.5%
Activity [10]: 20%
Activity [11]: Active
